Here are results for 2 molecules from publication PMC7395490 (Proceedings of the National Academy of Sciences of the …, 2020).

In data set [1] the test system is HCT116 xenograft tumors. Briefly: Efficacy experiment 1: tumor volume, i.p. dosing. It is filed as in vivo, NSG mice. The note with it: for tumor volumes at conclusion of study: day 28, Rh-PPO vs oxaliplatin 7.5 mpk i.p. In short, it runs like this:
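NSG mice (23 to 34 g) were given 2.5 × 10^6 HCT116 cells in 100 μL McCoy's 5A with 10% FBS, s.c. in the right flank. At ~100 mm3 (11 to 12 d), mice were randomized (10 to 13/group). Test compound in saline was given i.p. three or four times weekly. Vehicle was 0.9% NaCl. Platinum reference in 5% dextrose was given i.p. twice weekly. Mice also received 2 mL s.c. saline twice weekly. Calipers twice weekly; TV = W2L/2.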

Data set [2] deals with HCT116 xenograft tumors. Briefly: Survival rate and cause of death, efficacy experiment 1. The format is in vivo, NSG mice. In short, it runs like this:
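HCT116 s.c. xenograft NSG mice received i.p. vehicle, test compound or platinum reference plus s.c. saline hydration; n = 10 to 13 per group. Mice were removed when found dead, when declining health required killing, or when tumor diameter exceeded 15 mm. Survival versus starting number gave Kaplan–Meier curves. ILS = (DaysT – DaysC)/DaysC against vehicle controls.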

Data set [3] can be described thus: Rhodium and platinum content of tissues after i.p. treatment. The note with it: Rh-PPO 1 mpk, oxaliplatin 7.5 mpk i.p. It is filed as in vivo, NSG mice.
Data set [4] has as its system HCT116O MMR-deficient cells. Particulars: cited from earlier work; for IC50: HCT116O MMR-deficient cells.
The conditions of data set [5]: cited from earlier work.
Data set [6] concerns NSG mice. The data set can be described thus: Maximum tolerated dose. The format is in vivo. Particulars: for start of notable symptoms of distress and inactivity: mice killed before end of 10-d study. The method, boiled down:
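Weighed NSG mice received test compound dissolved in saline i.p. at 1, 2, 5 or 15 mpk, once daily for 10 consecutive days. Clinical observations and body weights were recorded daily. Surviving animals were killed with carbon dioxide at study end.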

A short description of data set [7]: Mouse body weights during i.p. treatment. It is filed as in vivo, NSG mice. The note with it: Rh-PPO treatment groups, both i.p. schedules.
Data set [8] is described as follows: Plasma pharmacokinetics after i.p. dose. It is filed as in vivo, NSG mice. The note with it: for AUC0–8 h / Cmax / t1/2: mouse plasma. The method, boiled down:
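After the final i.p. dose (0.5 or 1 mpk) in xenograft-bearing NSG mice, blood was taken by cardiac puncture at 0.5, 1, 2, 4 and 8 h (three mice/group/time) into heparinized vials on ice. Plasma was spun at 15,000 × g, 5 min, RT, and stored at −80 °C. Proteins were precipitated with acetonitrile containing a rhodium-complex internal standard. Intact complex was measured by LC-MS/MS; AUC0–8 h came from the concentration curve.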

Data set [9] concerns HCT116 xenograft tumors. The data set can be described thus: Intratumoral efficacy experiment. The format is in vivo, NSG mice. Particulars: 1 mpk intratumoral.
Data set [10] can be described thus: Aqueous solubility. The format is physicochemical.
Data set [11] can be described thus: Stability in rat plasma. It is filed as in vitro ADME.
The nature of data set [12]: Stability in rat liver microsomes. It is filed as in vitro ADME. On the technique in general: Liver microsomes are a subcellular fraction often used to study metabolism.
Data set [13] is described as follows: First mouse experiments exploring the administration route. The format is in vivo.
Data set [14] in a line: Histological analyses of collected tissues. The format is in vivo, NSG mice. Particulars: Rh-PPO-treated mice, i.p.
The test system of data set [15] is CRC cell lines. The note with it: on average across CRC cell lines; cited from earlier work.

The IC50 is the concentration needed to halve the response being measured. Usually half-life stands for the time in which the quantity being followed falls by half.

Where “and” joins values, the source holds several entries; their conditions need not be identical. Equal entries are not always repeated. Entries after “also recorded” stand apart in the source; their conditions may differ. Where two headings read alike, the source gives them in different places.

In the case of `O=C1[O][Pt]2([NH][C@@H]3CCCC[C@H]3[NH]2)[O]C1=O` [oxaliplatin, reference compound], the “tumor volumes at conclusion of study” value in data set [1] is listed as “statistically similar tumor volumes”. Also, the “mouse deaths: found dead in cage” value in data set [2] (7.5 mpk i.p.) was determined as 45.5%. Further, the “distribution of metal among organs” value in data set [3] is given as “platinum was distributed evenly”. For the same molecule, in data set [4], the IC50 is 27.5 µM. For the same molecule, the half-life in data set [5] is 0.235 h.
As for “[Rh(chrysi)(phen)(2-(pyridine-2-yl)propan-2-ol]Cl2 [Rh-PPO]”, the “body weight change in MTD study” value in [6] (1, 2, 5 mpk i.p. daily) is listed as “lost body weight in a dose-dependent manner”. The clinical observations entry in data set [6] (1 mpk i.p. daily for 10 d) is “only mild symptoms of distress; also recorded: tolerated over a 10-d period with minor indications of systemic toxicity”. Also, the “start of notable symptoms of distress and inactivity” value in data set [6] (2 mpk i.p. daily) stood at 4 days. For the same molecule, in data set [6] (5 mpk i.p. daily), the “start of notable symptoms of distress and inactivity” value amounted to 2 days. Besides, in [1] (Rh-PPO treatment groups (0.5 and 1 mpk i.p.), day 21, efficacy experiment 1), the “reduction in tumor volume relative to vehicle” value is 25 ± 2.7% and 25%. Also, in data set [1], the “tumor volumes at conclusion of study” value is listed as “statistically similar tumor volumes”. Further, the “increase in life span (ILS) relative to vehicle” value in data set [2] (Rh-PPO 0.5/1 mpk, oxaliplatin 7.5 mpk i.p.) worked out at 12%. For the same molecule, the “mice killed due to poor health and inactivity” value in data set [2] (Rh-PPO 1 mpk, oxaliplatin 7.5 mpk i.p.) is recorded as 10%. Moreover, the “mice that died due to tumors reaching maximum allowable size (15 mm)” value in data set [2] (both Rh-PPO treatment groups) worked out at 90%. The “significant mouse weight loss (more than 15% of original body weight)” value in [7] is “neither treatment schedule resulted in significant mouse weight loss”. In data set [8] (0.5 mpk i.p.), the “AUC0–8 h” value turned out to be 1.31 µM·h, the Cmax was 450 nM and the t1/2 was 1.11 h. Moreover, in data set [8] (1 mpk i.p.), the “exposure level (Cmax) relative to in vitro cell IC50 of 250 nM” value is reported as around 2.5 fold, the “AUC0–8 h” value stood at 1.52 µM·h, the Cmax stood at 650 nM and the t1/2 came out at 1.79 h. In addition, in data set [8] (i.p. dosing, 0.5 and 1 mpk), the “time to peak plasma concentration” value is at most 30 min. Also, the Cmax in data set [8] (read-out: maximum plasma concentration (Cmax), 1 mpk i.p.) is 650 nM. For the same molecule, the “distribution of metal among organs” value in [3] is recorded as “accumulation of rhodium most significantly in the liver”. In addition, in data set [9], the “toxicity of intratumoral administration” value is recorded as “significant systemic toxicity; also recorded: unacceptably toxic”. Also, in data set [10], the aqueous solubility result is reported as “high aqueous solubility”. Besides, in data set [11], the “stability in rat plasma” value is recorded as “up to 4 h”. In data set [12], the “stability in rat liver microsomes” value is on record as “up to 4 h”. Also, in [13] (20 mpk i.v.), the “tolerability of i.v. administration” value is given as “not well tolerated”. Moreover, the oral bioavailability entry in [13] (oral) was “zero oral bioavailability”. The “organ morphology (histology)” value in data set [14] is on record as “normal organ morphology”. Also, the “potency relative to cisplatin” value in [15] is on record as “five times more potent”. In addition, the IC50 in [4] was 0.25 µM. The “cytotoxicity toward HCT116O compared to HCT116N cells” value in [4] (MMR-deficient HCT116O vs matched MMR-proficient HCT116N) is “highly potent and selective cytotoxicity”.
